# Compound activity (PubChem BioAssay)
# Most compounds without a hit are left out; they make up all but 1.1% or so of the library.
# PDI inh: blocks human protein disulfide isomerase activity; AID 588391; inhibition, % at 10 µM; hit rate 0.052% among 350,000; PDI insulin aggregation turbidity, A650, 90 min;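 active = mean inhibition across replicates of 30% or more, whatever share of single replicates reach that level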
# CAL PDZ FP-1: blocks peptide binding to the human CAL PDZ domain; purified CAL PDZ, TMR-peptide fluorescence polarization, 1 h; Q9HD26; inhibition, % at 24.9 µM; hit rate 0.92% among 300,000;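 active = mean inhibition of at least 30% with at least half of replicates also reaching 30%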;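 also: 0% = DMSO neutral control and 100% = excess unlabeled competitor peptide PRC23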
# CAL PDZ FP-2: inhibitors of human CAL PDZ peptide binding. Q9HD26. purified CAL PDZ, TMR-peptide fluorescence polarization, 1 h. hit rate 0.02% among 330,000. AID 504414. inhibition, % at 20 µM;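 active = highest replicate inhibition of at least 40%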;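 also: plate controls were DMSO neutral control wells for no effect and unlabeled competitor peptide control wells for full effect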
#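 System: tagged CAL PDZ domain. Schedule: 1 h room-temperature incubation prior to read. Signal: fluorescence polarization (mP). Measure: percent inhibition from loss of millipolarization.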
# ERAP1 inh: inhibitors of human ERAP1 aminopeptidase; AID 652197; inhibition, % at 10.7 µM; recombinant ERAP1, Leu-AMC fluorescence, 60 min; hit rate 0.15% among 340,000;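 active = mean replicate inhibition of at least 30%, or all replicates individually reaching that 30% level; inactive = mean below 30% and not every replicate reaching it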;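 also: 0% = neutral control wells and 100% = L-leucinethiol positive control wells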
# ERp5 block: ERp5 (human) disulfide isomerase inhibition; Q15084; ERp5 insulin aggregation, absorbance 650 nm, 90 min; inhibition, % at 9.99 µM; hit rate 0.05% among 350,000;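 active = mean replicate inhibition above about 25%, with every replicate also reaching it, limit read from the data, passing the limit was not always enough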
# Rin1-Abl PPI inh: inhibitors of human Rin1-Abl protein interaction | P00519+Q13671 | TR-FRET Rin1/Abl binding, biochemical | inhibition, % at 7.35 µM | hit rate 0.4% among 360,000; in the data active = inhibition above about 5%, passing the limit was not always enough
# Target sequence (P00519 whole entry, looked up): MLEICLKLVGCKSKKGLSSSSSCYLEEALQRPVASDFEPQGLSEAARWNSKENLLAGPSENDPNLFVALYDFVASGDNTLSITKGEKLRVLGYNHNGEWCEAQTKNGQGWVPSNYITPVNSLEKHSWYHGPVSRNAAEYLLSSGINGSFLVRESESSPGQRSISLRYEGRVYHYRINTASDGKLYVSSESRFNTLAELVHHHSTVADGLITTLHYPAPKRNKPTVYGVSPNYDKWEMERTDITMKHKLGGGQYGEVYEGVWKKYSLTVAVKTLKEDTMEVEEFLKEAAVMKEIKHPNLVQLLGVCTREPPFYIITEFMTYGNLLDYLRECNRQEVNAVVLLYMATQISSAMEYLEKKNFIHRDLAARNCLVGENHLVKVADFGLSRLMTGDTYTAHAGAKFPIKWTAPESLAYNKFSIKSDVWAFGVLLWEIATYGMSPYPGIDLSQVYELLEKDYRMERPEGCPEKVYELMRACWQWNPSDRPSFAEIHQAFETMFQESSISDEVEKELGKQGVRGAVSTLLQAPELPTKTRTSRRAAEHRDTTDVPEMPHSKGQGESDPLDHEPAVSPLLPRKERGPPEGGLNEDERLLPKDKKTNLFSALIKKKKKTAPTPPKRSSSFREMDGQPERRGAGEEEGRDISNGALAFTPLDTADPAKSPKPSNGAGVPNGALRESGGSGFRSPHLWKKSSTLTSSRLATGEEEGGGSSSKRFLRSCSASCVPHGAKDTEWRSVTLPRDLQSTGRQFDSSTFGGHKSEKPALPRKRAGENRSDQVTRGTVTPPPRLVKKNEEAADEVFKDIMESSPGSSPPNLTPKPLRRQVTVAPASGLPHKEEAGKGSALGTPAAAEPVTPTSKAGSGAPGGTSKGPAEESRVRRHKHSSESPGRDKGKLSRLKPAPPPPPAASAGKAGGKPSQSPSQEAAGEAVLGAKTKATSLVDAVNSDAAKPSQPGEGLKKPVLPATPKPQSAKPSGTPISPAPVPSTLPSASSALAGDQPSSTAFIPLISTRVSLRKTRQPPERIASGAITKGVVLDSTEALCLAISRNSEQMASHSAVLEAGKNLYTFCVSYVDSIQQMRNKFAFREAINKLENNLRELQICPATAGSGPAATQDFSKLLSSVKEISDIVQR
# Target sequence (Q13671 whole entry, looked up): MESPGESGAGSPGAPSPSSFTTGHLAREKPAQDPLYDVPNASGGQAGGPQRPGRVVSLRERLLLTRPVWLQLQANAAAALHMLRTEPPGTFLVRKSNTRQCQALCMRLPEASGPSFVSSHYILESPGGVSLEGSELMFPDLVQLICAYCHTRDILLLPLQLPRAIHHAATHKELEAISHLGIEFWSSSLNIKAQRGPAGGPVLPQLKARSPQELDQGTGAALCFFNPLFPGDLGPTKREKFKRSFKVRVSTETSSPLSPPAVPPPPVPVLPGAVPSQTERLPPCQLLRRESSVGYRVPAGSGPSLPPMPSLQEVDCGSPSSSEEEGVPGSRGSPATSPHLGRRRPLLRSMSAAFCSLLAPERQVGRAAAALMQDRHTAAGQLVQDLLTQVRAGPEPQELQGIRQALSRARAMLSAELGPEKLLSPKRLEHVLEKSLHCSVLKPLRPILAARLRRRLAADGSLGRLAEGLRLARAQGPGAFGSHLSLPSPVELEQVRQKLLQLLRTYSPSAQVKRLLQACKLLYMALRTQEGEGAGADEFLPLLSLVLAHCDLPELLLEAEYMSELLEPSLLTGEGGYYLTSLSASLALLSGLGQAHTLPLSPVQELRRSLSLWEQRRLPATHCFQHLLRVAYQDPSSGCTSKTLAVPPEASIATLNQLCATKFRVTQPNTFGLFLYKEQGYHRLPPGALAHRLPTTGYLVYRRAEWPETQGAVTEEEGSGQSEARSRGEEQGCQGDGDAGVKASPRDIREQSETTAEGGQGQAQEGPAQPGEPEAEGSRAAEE
# Rin1-Abl confirm: confirmation of inhibitors of human Rin1-Abl interaction. shares compounds with Rin1-Abl PPI inh. TR-FRET Rin1-Abl binding, purified proteins. inhibition, % at 7.35 µM. hit rate 49% among 1,300. AID 602124
# GFP quencher: GFP fluorescence interference artifact; shares compounds with Rin1-Abl PPI inh; inhibitors/quenchers counterscreen; inhibition, % at 6.75 µM; hit rate 8.5% among 1,300; AID 602125;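 also: ABL1-eGFP fusion protein alone without its partner RIN1-SBP; 0% = protein with vehicle and 100% = wells lacking protein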
# GFP quench DR: quenches GFP in dose response, Rin1-Abl counter-screen | IC50, µM | 230 tested, under 10 active | GFP fluorescence interference/quenching counterscreen | shares compounds with Rin1-Abl PPI inh; call rule not given here;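 also: ABL1-eGFP fusion protein alone without its RIN1 binding partner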
# Starred values were filed as active, the others as inactive; · = not tested or not shown. Rule as the data show it, unless noted: active = inhibition above about 6.5%; inactive = the rest.
SMILES,PDI inh,CAL PDZ FP-1,CAL PDZ FP-2,ERAP1 inh,ERp5 block,Rin1-Abl PPI inh,Rin1-Abl confirm,GFP quencher,others
CC1OC(OC2C(Oc3c(-c4ccc(O)cc4)oc4cc(O)cc(O)c4c3=O)OC(COC3O[C@@H](C)[C@H](O)[C@@H](O)C3O)C(O)C2O)C(O)C(O)C1O (some centres undefined),·,-4,-1,5,0,-4,·,·,
C=C1CCN(C(CC(C)C)C(=O)OC)S(=O)(=O)c2ccccc21 (centres undefined),-9,0,0,1,3,0,·,·,
c1ccc2[nH]c(SCc3cn4ccccc4n3)nc2c1,2,-3,-3,-3,6,5.6*,-2,1,
CCCCNC(=O)C1(C)CCCCCN1Cc1cccc2c(OC)cc(C(=O)OCC)cc12 (centres undefined),-3,·,·,7,-3,6.9*,-2,1,
Cc1ccc(-n2c(SCC(=O)N3CCCc4ccccc43)nnc2-c2cccnc2)c(C)c1,-3,-2,-2,2,-5,8.7*,13*,0,
C=C1c2cccc(O)c2C(=O)C2C(=O)[C@]3(O)C(=O)C(C(N)=O)C(=O)[C@@H](N(C)C)[C@@H]3[C@@H](O)[C@H]12 (some centres undefined),14,17,1,7,1,33*,4,3,
CC(C)C#Cc1cnc2c(c1)C(=O)N([C@@H](C)CO)C[C@H](C)[C@@H](CN(C)Cc1ccccc1F)O2,·,·,·,0,1,·,·,·,
Cc1noc(C)c1NC(=O)N(C)C[C@H]1Oc2ncc(C#CCC(C)C)cc2C(=O)N([C@H](C)CO)C[C@@H]1C,·,·,·,0,-6,·,·,·,
Cc1ccc(-c2nnc(-n3ncc(C#N)c3N)c3ccccc23)cc1C,6,1,-2,-1,4,9.3*,-1,-1,
O=C(NCC1CC1)[C@@H]1[C@@H](CO)[C@@H]2Cn3c(ccc(-c4ccncc4)c3=O)[C@H]1N2CC1CC1,·,·,·,3,-7,·,·,·,
CCSc1nc2c(c(=O)[nH]1)C(c1ccc(C)cc1)C1=C(CCCC1=O)N2 (centres undefined),-4,-3,0,4,5,4,·,·,
Cc1ccc(NC(=O)CN(C)C(=O)CSc2nc3ccccc3c(=O)n2CCO)cc1,-1,·,0,6,-1,11*,9.0*,0,
O=C(C[C@@H]1CC[C@H]2[C@@H](COC[C@@H](O)CN2C(=O)Nc2cccc(Cl)c2)O1)N1CCCCC1,·,·,·,-9,-1,·,·,·,
CC(=O)NC1=NN(C(C)=O)C(C)(c2ccc(C)o2)S1 (centres undefined),4,-1,0,-2,-2,0,·,·,
CN(C(=O)c1ccc(NC(=O)Cc2ccc(NC(=O)C3CCN(C(=O)C4CCCCC4)CC3)cc2)cc1)C1CCCC1,1,-4,0,-1,-1,4,·,·,
CC1=NN(c2ccc(C(=O)O)cc2)C(=O)/C1=C\c1ccc(OC(=O)c2cccs2)cc1,-3,-4,0,-2,0,11*,-1,-1,
Cc1cccc(S(=O)(=O)N2CCCCN3[C@H](CO)[C@H](c4ccc(C#CC5CC5)cc4)[C@@H]3C2)c1,·,·,·,3,4,·,·,·,
O=C(O)/C=C/C(=O)Nc1ccc(-n2ccc(C(F)(F)F)n2)cc1,-8,26,1,·,3,6.4*,0,1,
Cc1ccc(S(=O)(=O)N[C@H]2CC[C@@H](CCNC(=O)c3ccc4c(c3)OCO4)O[C@H]2CO)cc1,·,·,·,-4,-1,·,·,·,
O=C(NCc1ccc(Cl)cc1)c1ccc(OCC2CCCO2)cc1 (centres undefined),-10,3,-2,-3,-5,2,·,·,
CCOC(=O)CCCCCC(=O)Nc1ccc2c(c1)C(=O)N([C@@H](C)CO)C[C@@H](C)[C@H](CN(C)S(=O)(=O)c1cccs1)OCCCC[C@H](C)O2,3,·,·,7,-12,8.2*,6,-1,
O=C(c1cccnc1)N1CC2(C1)[C@H](c1ccccc1)[C@H](CO)N2C(=O)C1CCC1,·,·,·,-3,4,·,·,·,
CCOC(=O)c1cnc(-n2[nH]c(C)cc2=O)[nH]c1=O,0,2,0,1,-2,14*,8.6*,7.8*,
